# Shown are actives, neighbours in structure and some others; about 2.9% of the full set was active somewhere.
# Runt-SMMHC FRET = inhibitors of human RUNX1 Runt domain binding to CBFb-SMMHC; Q01196+Q13951; Cerulean-Runt/Venus-CBFb-SMMHC FRET ratio 530/480, 1 h; inhibition, % at 20 µM; 0.74% of 220,000 active;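 active = mean inhibition across duplicate retests at 20 µM reaching about 50%, limit read from the data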;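 also: 0% = DMSO wells and 100% = wells with excess untagged CBFb-SMMHC; inhibitors lower the FRET ratio by blocking Runt binding to CBFb-SMMHC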
# RanGTP-Impb inh = inhibitors of RanGTP-importin-beta interaction, primary screen, biochemical, FRET, CFP-Ran, YFP-importin-beta, homogeneous; cell-free CFP-Ran/YFP-importin-beta FRET ratio; inhibition, % (no concentration beside the values); 1.1% of 300,000 active; AID 2216;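 active = more than half of the replicate wells show a fall in the fluorescence ratio signal beyond about 16%, limit read from the data, passing the limit was not always enough; inconclusive = exactly half of the replicate wells pass the set limit; inactive = fewer than half of replicates pass the limit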;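 also: 0% = DMSO wells and 100% = Ran loaded with GDP instead of GTP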
# KLK7 zymogen act = activates the human kallikrein-7 zymogen; activation, % at 7 µM; P49862; 0.9% of 370,000 active; AID 652039; purified proKLK7, EDANS-DABCYL substrate fluorescence; 100% is mature enzyme control, 0% vehicle;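 active = activation above the mean of all tested compounds plus 3 SD, computed per campaign excluding outliers beyond control limits, cut at about 13% in these data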
# Target sequence (P49862 whole entry, looked up): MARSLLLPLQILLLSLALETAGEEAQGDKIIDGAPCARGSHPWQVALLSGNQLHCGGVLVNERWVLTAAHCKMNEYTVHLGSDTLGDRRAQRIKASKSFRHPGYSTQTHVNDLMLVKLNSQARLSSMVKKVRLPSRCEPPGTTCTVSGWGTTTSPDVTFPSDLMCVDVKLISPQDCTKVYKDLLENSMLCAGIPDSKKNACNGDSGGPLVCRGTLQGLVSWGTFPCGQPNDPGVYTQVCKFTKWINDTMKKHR
# AI-2 QS modul = modulators of Vibrio harveyi AI-2 quorum sensing system | AID 2094 | 0.4% of 300,000 active | activity change, % at 7.5 µM | Vibrio harveyi JMH597 AI-2 luminescence/OD600 ratio, 9 h; hits give low values; strain lacks LuxN and CqsS sensors; 0 = neutral-control median; in the data active = activity change below about -75%, passing the limit was not always enough; inconclusive = no clear call, values can overlap the other calls;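 also: luminescence divided by OD600 gain over 9 h not by final OD600 alone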
# Runt-CBFb FRET = blocks binding of human RUNX1 Runt domain to CBFb | Q01196+Q13951 | Cerulean-Runt/Venus-CBFb FRET ratio 530/480, 1 h | inhibition, % at 20 µM | 0.46% of 220,000 active | AID 1496;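 active = inhibition over about 50% at 20 µM in the single-dose screen, limit read from the data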;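 also: 0% = DMSO wells and 100% = excess unlabeled CBFb competitor control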
#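 Assay system: Cerulean-tagged RUNX1 Runt domain (FRET donor) fusion protein / Amount: 100 nM each of Venus-CBFb and Cerulean-Runt domain / Medium: Tris buffer pH 7.5 with salts and BSA / Also added: Venus-CBFb 100 nM / Schedule: 1 h complex formation plus 1 h compound treatment, room temperature / Signal: FRET fluorescence / Read-out: loss of energy transfer signal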
# Wee1 stabilizer = inhibitors of human Wee1 degradation | P30291 | HeLa Luc-Wee1K328M stability, luciferase luminescence; 100% = proteasome inhibitor MG132 effect | reporter increase, % at 5 µM | 1.2% of 220,000 active;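 active = activation above the mean of all tested compounds plus 3 SD, set per screening run, cut at about 8.8% in these data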;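 also: cells exposed to compound for 20 h before luminescence read; 0% = DMSO alone and 100% = MG132 at 30 µM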
# proKLK7 act conf = confirmation of human kallikrein-7 zymogen activators | shares compounds with KLK7 zymogen act | purified proKLK7, EDANS-DABCYL substrate fluorescence; scaled: vehicle 0, mature enzyme 100 | activation, % at 7 µM | 68% of 3,200 active;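 active = activation, as change over the incubation, above the mean of all tested compounds plus 3 SD, cut at about 13% in these data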
# EDANS-DABCYL int = optically interferes with EDANS-DABCYL signal, flagging KLK7 hits; shares compounds with KLK7 zymogen act; EDANS-DABCYL substrate fluorescence interference, no enzyme, 4 h; solvent 0%, active enzyme control 100%; activation, % at 7 µM; 80% of 3,200 active;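 active = activation above the all-compound mean plus 3 SD, ignoring values outside control-based bounds, cut at about 4.8% in these data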;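 also: value is the 4 h activation minus the activation read at time zero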
# EDANS interf = optically interferes with EDANS-DABCYL fluorescence, kallikrein-7 activator counter-screen. shares compounds with KLK7 zymogen act. EDANS-DABCYL peptide fluorescence interference, no enzyme. EC50, µM. 20% of 250 active;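 active = compounds that raise the fluorescence signal in this interference counterscreen, with EC50 at or below 10 µM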;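 also: intact quenched peptide substrate alone read at 355 nm excitation and 520 nm emission; signal is fluorescence gain from T0 to T4 after four hours at room temperature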
# * hit, by the source's call; i = inactive; ? = inconclusive; / = not tested or not shown.
SMILES,Runt-SMMHC FRET,RanGTP-Impb inh,KLK7 zymogen act,AI-2 QS modul,Runt-CBFb FRET,Wee1 stabilizer,proKLK7 act conf,EDANS-DABCYL int,others
COc1ccccc1C1C=C(c2ccccc2)Nc2nnnn21 (configuration not stated),-1.0,-2.5,20.6*,25.0,-0.9,-0.2,16.4*,13.5*,EDANS interf=i
CC1C2CC(CC1(C)C)N(C(=O)Nc1ccc3nccnc3c1)C2 (configuration not stated),13.7,3.0,18.1*,10.8,2.8,-1.6,-0.7,-1.2,
CCOC(CCNC(=O)c1cc(-c2cccs2)nc2ccccc12)OCC,/,2.8,32.2*,1.9,/,/,9.2,9.8*,
CNc1oc(-c2ccco2)nc1C#N,2.2,0.5,-0.2,24.4,0.7,0.3,/,/,
CCC(C)Nc1cc(C)c(C#N)c2nc3ccccc3n12 (configuration not stated),/,6.7,26.1*,15.1,/,/,-1.3,3.2,
O=c1[nH]c2cc3c(cc2cc1CN(CCO)S(=O)(=O)c1ccccc1)OCCO3,0.3,1.2,/,-2.2,0.4,-3.3,/,/,
CCOC(=O)C1CCN(S(=O)(=O)c2cccc(-c3cn4cccnc4n3)c2)CC1,3.6,1.1,27.2*,8.4,0.5,-1.4,26.1*,-15.5,EDANS interf=>69.5
CCCCN(CC)CCCNC(=O)c1cc2cc3ccc(OC)cc3nc2o1,-1.5,-1.9,62.7*,6.2,-2.6,-1.1,58.3*,72.2*,
O=C(OCc1nnc(-c2ccccc2)o1)c1cc(Cl)ccc1[N+](=O)[O-],0.1,3.7,0.0,4.3,-0.3,3.1,/,/,
Cc1ccccc1-n1c(SCC(=O)NC2CC2)nc2ccccc2c1=O,/,/,0.0,/,/,/,/,/,
CS(=O)(=O)N(CC(=O)N1CCCC1)Cc1ccc(Cl)c(Cl)c1,/,5.9,-0.4,14.1,/,/,/,/,
O=C(Nc1ccc(S(=O)(=O)Nc2ncccn2)cc1)c1ccc2ncsc2c1,-2.0,2.2,0.6,12.4,3.1,1.2,/,/,
NC(=O)N/N=C/c1cc(Br)ccc1OC(=O)c1ccccc1,-1.3,/,16.5*,22.2,0.0,4.2,14.0*,12.8*,
CSCCNC(=O)C1(C)CCN1C(=O)CCc1ccccc1 (configuration not stated),/,/,16.1*,/,/,/,0.1,-0.1,
CN(C)/C=N/c1nc2nccc(-c3cccc(Cl)c3)n2n1,2.4,1.5,14.6*,25.1,2.6,-1.1,34.0*,45.4*,
O=C(NC1=NCCS1)c1cc(-c2cccs2)nc2ccccc12,-1.4,5.0,34.7*,3.8,1.0,-0.9,-27.7,-14.1,
c1ccc(-c2nc(N3CCCCC3)nc3ccccc23)cc1,118.4*,40.9*,22.4*,23.1,34.6,-0.9,-69.2,-50.2,
COc1ccc(-c2cn3cccnc3n2)cc1Br,0.5,0.8,31.8*,8.8,-0.5,1.2,78.8*,75.3*,
COc1cc(NC(=O)c2ccc(Cl)cc2Cl)ccc1-c1cc2ccccc2oc1=O,-10.0,1.1,-5.5,35.5,-25.9,2.3,/,/,
COc1ccc(CCNC(=O)CSc2nc(N)c(C#N)c(-c3cccs3)c2C#N)cc1OC,-1.5,7.2,22.2*,25.3,-1.1,-0.8,35.1*,40.6*,
CN1CC=C2C(C#N)=C(N)C(C#N)(C#N)[C@H](c3cccc(Cl)c3)C2C1 (some centres not stated),58.0*,45.0*,12.8*,25.9,33.7,1.8,34.2*,35.3*,
CC(Oc1ccccc1)C(=O)N1CCN=C1SCc1ccc(F)cc1 (configuration not stated),2.2,2.6,-0.2,13.0,-1.9,3.5,/,/,
CCN1CCN(c2nc(-c3ccccc3)c3ccccc3n2)CC1,/,4.8,28.0*,16.8,/,/,-10.0,-5.5,
O=c1cc(N2CCC3(CC2)OCCO3)[nH]c(=O)n1-c1ccc(Cl)cc1,32.4,11.9,/,7.8,10.6,6.1,/,/,
CC(=O)/C(=C\N(C)C)Sc1ccc(C)cc1,0.8,-1.1,0.3,15.3,-0.6,-0.1,/,/,
Cc1cccn2c(=O)c3cc(C(=O)N4CCCC(C)C4)sc3nc12 (configuration not stated),/,0.5,0.7,11.2,/,/,/,/,

# High-throughput results deposited in PubChem by several laboratories.
